In experiment [1] the target is T1, hCB1R (Homo sapiens, UniProt P21554). The experiment is described as follows: ERK1/2 phosphorylation, In-cell western. Type of experiment: cell-based. The following applies: 1 nM – 10 μM; HEK293A and Neuro2a cells.
Experiment [2] deals with T1, hCB1R. The experiment is described as follows: PLCβ3 phosphorylation, In-cell western. The following applies: 1 nM – 10 μM; HEK293A and Neuro2a cells. The class given is cell-based.
Experiment [3] concerns the target T2, CB1R (Mus musculus, UniProt P47746). The experiment is described as follows: Electrically-evoked contractions of mouse isolated vas deferens.
Experiment [4] concerns the target T1, hCB1R. The experiment can be described thus: Arrestin2 recruitment to hCB1R-GFP2 by BRET2. The class given is cell-based. As to conditions: for Arrestin2 recruitment by the compound alone: 1 nM – 10 μM, HEK293A or Neuro2a cells; for Log(αβ) / α (affinity modulation) / β (efficacy modulation) / τB (modulator efficacy): BRETEff, HEK293A, ± SD; for Log(αβ) / α (affinity modulation) / β (efficacy modulation): CP55,940 as agonist; for τB (modulator efficacy): fraction of the efficacy of CP55,940. (Activated receptors often draw arrestin, which recruitment assays turn into a signal.)

The target of experiment [5] is hCB2R (Homo sapiens, UniProt P34972). The experiment is described as follows: [3H]CP55,940 binding to CHO-hCB2R membranes. As to conditions: data not shown. The method, boiled down: (§1)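 Filtration displacement assay with 0.7 nM [3H]CP55,940 in 50 mM Tris-HCl/50 mM Tris-base, 0.1% BSA, pH 7.4, run 60 min at 37 °C. Membranes were from CHO cells stably expressing hCB2R (50 µg protein) or from mouse whole brain. Test compound was added from 10 mM DMSO stock (0.1% DMSO final). Nonspecific binding used 1 µM unlabelled CP55,940; radioactivity was counted by liquid scintillation.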

Experiment [6] deals with hCB1R. The experiment can be described thus: Induced signaling bias, cAMP inhibition versus arrestin2 recruitment, ΔLog. Type of experiment: cell-based, human. The following applies: CP55,940, 95% CI; for ΔLog(αβ): cAMP versus arrestin2 (BRET2); for Induced Bias: toward inhibition of cAMP production over arrestin2 recruitment. In a few lines:
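Arrestin2 arm: HEK293A cells were transfected with hCB1R-GFP2 and arrestin2-Rluc. Cells were suspended in BRET buffer 48 h later and read by BRET2 (coelenterazine 400a 50 μM; emissions 405/510 nm). cAMP arm: HEK-CRE cells carried hCB1R-GFP2 and were read by luciferase reporter in 10 µM forskolin. CP55,940 1 nM–10 µM ± test compound 1 nM–10 µM, 0.1% DMSO. Data were fit to an allosteric binding plus Black-Leff operational model, with four independent estimates.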

For experiment [7], the target named is T2, CB1R. The experiment is described as follows: [3H]CP55,940 binding to mouse brain membranes. The following applies: 1 nM – 10 μM. In a few lines: as §1
Experiment [8] addresses T1, hCB1R. The experiment is described as follows: cAMP luciferase reporter assay in HEK-CRE cells transfected with hCB1R-GFP2. Type of experiment: cell-based. The following applies: for Log(αβ) / α (affinity modulation) / β (efficacy modulation): CP55,940 as agonist, ± SD; for τB (modulator efficacy): fraction of the efficacy of CP55,940, ± SD. A general note: Reporter assays use an easily measured gene product as a stand-in for the process of interest.

Experiment [9] concerns the target T1, hCB1R. The experiment is described as follows: [3H]CP55,940 binding to CHO-hCB1R membranes. The following applies: 10 μM.

Three compounds from paper PMC13094344 (ACS chemical neuroscience, 2017) can be followed below.

T2 sequence (P47746 whole entry): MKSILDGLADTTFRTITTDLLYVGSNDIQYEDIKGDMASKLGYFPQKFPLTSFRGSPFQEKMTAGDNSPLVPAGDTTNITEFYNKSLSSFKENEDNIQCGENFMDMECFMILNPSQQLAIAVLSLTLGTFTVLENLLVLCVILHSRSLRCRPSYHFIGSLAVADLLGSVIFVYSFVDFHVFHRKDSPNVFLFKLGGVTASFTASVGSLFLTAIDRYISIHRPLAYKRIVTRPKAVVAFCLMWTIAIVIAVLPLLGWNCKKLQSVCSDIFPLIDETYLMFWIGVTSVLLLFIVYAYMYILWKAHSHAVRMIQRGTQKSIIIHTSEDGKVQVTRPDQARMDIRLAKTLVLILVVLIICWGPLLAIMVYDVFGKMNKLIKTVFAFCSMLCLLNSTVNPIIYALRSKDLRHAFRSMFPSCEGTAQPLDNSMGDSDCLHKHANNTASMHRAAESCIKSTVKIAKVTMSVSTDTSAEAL
T1 sequence (P21554 whole entry): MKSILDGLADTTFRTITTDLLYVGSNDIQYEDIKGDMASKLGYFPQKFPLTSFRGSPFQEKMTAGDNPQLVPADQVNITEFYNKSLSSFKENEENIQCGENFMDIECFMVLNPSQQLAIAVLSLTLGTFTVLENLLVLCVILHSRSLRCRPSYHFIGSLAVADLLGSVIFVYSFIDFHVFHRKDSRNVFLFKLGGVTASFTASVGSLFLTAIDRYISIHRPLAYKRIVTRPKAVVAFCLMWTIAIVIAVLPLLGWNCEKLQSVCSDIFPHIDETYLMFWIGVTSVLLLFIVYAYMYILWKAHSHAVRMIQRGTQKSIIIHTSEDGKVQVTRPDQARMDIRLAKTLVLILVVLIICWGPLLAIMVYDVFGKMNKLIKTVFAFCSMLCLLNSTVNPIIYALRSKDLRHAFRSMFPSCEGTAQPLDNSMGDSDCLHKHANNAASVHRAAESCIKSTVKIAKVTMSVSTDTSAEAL
Chain of hCB2R (P34972 whole entry): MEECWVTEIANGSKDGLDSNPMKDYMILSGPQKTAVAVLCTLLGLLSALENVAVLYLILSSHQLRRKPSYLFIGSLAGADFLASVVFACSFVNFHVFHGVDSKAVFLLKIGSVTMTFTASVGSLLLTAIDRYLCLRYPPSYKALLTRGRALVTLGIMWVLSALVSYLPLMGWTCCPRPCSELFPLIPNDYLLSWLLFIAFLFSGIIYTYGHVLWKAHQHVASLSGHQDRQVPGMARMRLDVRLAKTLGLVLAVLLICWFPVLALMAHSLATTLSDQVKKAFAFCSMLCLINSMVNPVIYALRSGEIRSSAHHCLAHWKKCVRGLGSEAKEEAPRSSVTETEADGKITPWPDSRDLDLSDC

Turning to `O=[N+]([O-])CC(c1ccccc1)c1c(-c2ccccc2)[nH]c2ccccc12` (centres unmarked) [GAT211], the “ERK phosphorylation by the compound alone” value (“ERK phosphorylation” below) in experiment [1] is recorded as “increased”. The “PLCβ3 phosphorylation by the compound alone” value (shortened to “PLCβ3 phosphorylation”) in [2] is “increased”. In experiment [3] (1 nM up to 10 μM, n=6, data not shown), the “Effect by itself on electrically-evoked contractions” value is on record as “no statistically significant effect”. In addition, in [3] (1 μM modulator, AEA 10 and 100 nM), the “Effect on AEA-induced inhibition of electrically-evoked contractions” value was “potentiated”. Further, in experiment [4], the “Arrestin2 recruitment by the compound alone” value (shortened to “Arrestin2 recruitment”) is “increased arrestin2 recruitment in a concentration-dependent manner”, the “Log(αβ)” value turned out to be 1.35 ± 0.04, the “α (affinity modulation)” value worked out at 24 ± 2.83 and the “β (efficacy modulation)” value came out at 0.95 ± 0.06. Besides, the “τB (modulator efficacy)” value in experiment [4] is given as 0.15 ± 0.03. In addition, the “Increase of [3H]CP55,940 binding to hCB2R” value in experiment [5] (10 μM) came to 29%. In experiment [5] (up to 1 μM), the “Effect on [3H]CP55,940 binding to hCB2R” value is recorded as “no effect”. Further, in experiment [6], the “ΔLog(αβ)” value was 0.01 (−0.18 – 0.21) and the “Induced Bias” value was “n.s”. Besides, in [7], the “Effect on [3H]CP55,940 binding to mouse brain membranes” value is listed as “enhanced”. For the same compound, in experiment [8], the “Log(αβ)” value turned out to be 1.37 ± 0.06, the “α (affinity modulation)” value came out at 21 ± 2, the “β (efficacy modulation)” value amounted to 1.13 ± 0.19 and the “τB (modulator efficacy)” value worked out at 0.19 ± 0.08.
Turning to `O=[N+]([O-])C[C@H](c1ccccc1)c1c(-c2ccccc2)[nH]c2ccccc12` [GAT228], the “ERK phosphorylation” value in experiment [1] was “increased”. Besides, in experiment [2], the “PLCβ3 phosphorylation” value was “increased”. Besides, in [4], the “Arrestin2 recruitment” value was “increased arrestin2 recruitment in a concentration-dependent manner”, the “Log(αβ)” value stood at 0.21 ± 0.10, the “α (affinity modulation)” value is reported as 2.5 ± 0.58 and the “β (efficacy modulation)” value came to 0.68 ± 0.09. For the same compound, the “τB (modulator efficacy)” value in [4] came out at 0.19 ± 0.04. Also, in experiment [6], the “ΔLog(αβ)” value was −0.27 (−0.40 – −0.09) and the “Induced Bias” value is recorded as 0.54 (0.35 – 0.81). Further, the “Effect on [3H]CP55,940 binding” value in experiment [9] is “weak PAM effect”. In experiment [8], the “Log(αβ)” value is listed as −0.06 ± 0.36, the “α (affinity modulation)” value amounted to 1.08 ± 0.34, the “β (efficacy modulation)” value was found to be 0.95 ± 0.5 and the “τB (modulator efficacy)” value was 0.15 ± 0.06.
`O=[N+]([O-])C[C@@H](c1ccccc1)c1c(-c2ccccc2)[nH]c2ccccc12` [GAT229]: the “ERK phosphorylation” value in [1] is given as “without effect”. For the same compound, the “PLCβ3 phosphorylation” value in experiment [2] is recorded as “without effect”. In addition, in experiment [4], the “Arrestin2 recruitment” value is recorded as “no effect”, the “Log(αβ)” value was 0.97 ± 0.14, the “α (affinity modulation)” value came out at 4.25 ± 1.5 and the “β (efficacy modulation)” value was found to be 2.3 ± 0.38. Besides, the “τB (modulator efficacy)” value in [4] is listed as 0. Moreover, in experiment [6], the “ΔLog(αβ)” value was 0.34 (0.14 – 0.54). In experiment [8], the “Log(αβ)” value is recorded as 1.3 ± 0.35, the “α (affinity modulation)” value worked out at 2.25 ± 1.26, the “β (efficacy modulation)” value was found to be 10.75 ± 4.43 and the “τB (modulator efficacy)” value was 0.
